Source: ChEMBL document CHEMBL1124259, “C-nor-9,11-secoestranes as modified estrogens and fertility regulation” (1988)

Tests used:
Format in all cases: functional
Rattus norvegicus [1] = assay: Antiimplantation activity as minimum effective dose after oral administration.; conditions: read-out: MED
Method in brief: (§1)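 Colony-bred adult female rats (150–170 g) were dosed orally with the compound as a gum acacia suspension on days 1–7 postcoitum, five to seven animals per group. Implants were counted by laparotomy on day 10 of pregnancy. The value is the minimum dose at which implants were totally absent from both uterine horns.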

Rattus norvegicus [2] = assay: Antiimplantation activity as minimum effective dose after subcutaneous administration.; conditions: sc, read-out: MED
Method in brief: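 Compound was given subcutaneously in 0.5 mL propylene glycol–saline (1:1, v/v) to colony-bred adult female rats (150–170 g) on days 1–7 postcoitum, five to seven animals per group. Laparotomy on day 10 of pregnancy counted implants. The minimum dose giving total absence of implants in both uterine horns was recorded.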

Rattus norvegicus [3] = assay: Antiimplantation activity as minimum effective dose after peroral administration.; conditions: po, read-out: MED; method in brief: as §1
Rattus norvegicus [4] = assay: Antiimplantation activity was measured as minimum effective dose after oral administration.; conditions: read-out: MED; method in brief: as §1
Rattus norvegicus [5] = assay: Antiimplantation activity as minimum effective dose after oral administration; conditions: read-out: MED; method in brief: as §1

Compound	minimal effective dose (Rattus norvegicus [2]) [mg/kg]	minimal effective dose (Rattus norvegicus [3]) [mg/kg]	also measured
C#C[C@]1(O)CCC(C2CCc3cc(O)ccc3C2)C1(C)C (stereo not given in full)	0.025		minimal effective dose (Rattus norvegicus [1]): 0.75 mg/kg
COc1ccc2c(c1)CCC(C1CCC(O)C1(C)C)C2 (stereo not given)	1.5	10.5	
CC1(C)C(O)CCC1C1CCc2cc(O)ccc2C1 (stereo not given)	0.01	10	
C#C[C@]1(O)CCC(C2CCc3cc(OC)ccc3C2)C1(C)C (stereo not given in full)	0.025		minimal effective dose (Rattus norvegicus [4]): 1 mg/kg
C[C@]12CC[C@@H]3c4ccc(O)cc4CC[C@H]3[C@@H]1CC[C@@H]2O [ESTRADIOL]	0.015		
C#C[C@]1(O)CC[C@H]2[C@@H]3CCc4cc(O)ccc4[C@H]3CC[C@@]21C [ETHINYL ESTRADIOL]			minimal effective dose (Rattus norvegicus [5]): 0.15 mg/kg
